Experimental data gathered from unrelated publications.
Target: Ephrin type-B receptor 3 (EPHB3, Homo sapiens, UniProt P54753)
Residues used in one study (P54753 34-998): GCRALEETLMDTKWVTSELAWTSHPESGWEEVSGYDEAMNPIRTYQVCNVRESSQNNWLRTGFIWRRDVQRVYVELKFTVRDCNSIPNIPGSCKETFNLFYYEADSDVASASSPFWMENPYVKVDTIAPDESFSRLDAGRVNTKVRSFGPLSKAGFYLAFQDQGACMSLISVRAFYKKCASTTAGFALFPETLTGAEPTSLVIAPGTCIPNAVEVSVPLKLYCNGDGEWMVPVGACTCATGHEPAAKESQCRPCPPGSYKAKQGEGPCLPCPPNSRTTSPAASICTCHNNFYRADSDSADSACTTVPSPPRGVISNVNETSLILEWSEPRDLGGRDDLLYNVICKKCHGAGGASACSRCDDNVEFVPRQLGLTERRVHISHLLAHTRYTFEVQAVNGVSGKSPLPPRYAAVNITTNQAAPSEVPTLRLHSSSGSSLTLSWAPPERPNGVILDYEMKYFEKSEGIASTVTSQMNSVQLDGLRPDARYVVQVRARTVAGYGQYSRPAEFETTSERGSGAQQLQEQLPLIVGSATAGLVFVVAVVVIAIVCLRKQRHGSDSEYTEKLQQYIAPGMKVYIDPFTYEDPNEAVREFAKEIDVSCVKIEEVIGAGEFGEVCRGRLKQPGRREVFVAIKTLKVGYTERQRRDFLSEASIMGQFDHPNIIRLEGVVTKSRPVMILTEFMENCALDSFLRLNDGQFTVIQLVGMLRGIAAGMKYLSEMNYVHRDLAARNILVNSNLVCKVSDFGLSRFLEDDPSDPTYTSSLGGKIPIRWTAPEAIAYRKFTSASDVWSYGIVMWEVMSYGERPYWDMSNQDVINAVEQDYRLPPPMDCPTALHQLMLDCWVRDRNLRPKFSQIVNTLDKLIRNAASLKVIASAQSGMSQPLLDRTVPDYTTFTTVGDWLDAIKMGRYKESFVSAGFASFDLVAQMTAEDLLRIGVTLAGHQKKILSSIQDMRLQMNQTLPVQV

| SMILES | test | setting | quantity | result |
| --- | --- | --- | --- | --- |
| CNC(=O)c1cc(Oc2ccc(NC(=O)Nc3ccc(Cl)c(C(F)(F)F)c3)cc2)ccn1 | enzyme activity, inhibitor | 0.3 µM | inhibition | 3% |
| Cn1cc(Cl)c2c(Oc3c(F)cc(Nc4cc(Cl)nc(N)n4)cc3F)ccnc21 | cell-free assay, competition with immobilised ligand | 0.1 µM | remaining binding | 100% |
| CC(C)(C)C(=O)c1sc(NC2CCCCC2)nc1N | enzyme activity, inhibitor | 10 µM | remaining activity | 94% |
| Cn1nc(C(=O)NCc2ccc(C(=O)O)cc2)cc1-c1ccc2[nH]ccc2c1 | cell-free assay, competition with immobilised ligand | 0.1 µM | remaining binding | 100% |
| COc1cc(Nc2cnc(C#N)c(O[C@H](C)CN(C)C)n2)ncc1-c1cnn(C)c1 | enzyme activity, inhibitor, radiometric | 1 µM | remaining activity | 68% |
| N#CCCc1ccc2c(c1)-c1[nH]c3ccc([N+](=O)[O-])cc3c1CC(=O)N2 | cell-free assay | 0.5 µM | remaining signal | 102% |
| Cn1nc(C(F)(F)F)cc1-c1cnc(N2CCc3cc(S(=O)(=O)Nc4c(F)cc(Cl)cc4F)cc(N4CCCC4=O)c32)nc1 | cell-free assay, competition with immobilised ligand | 1 µM | remaining binding | 95% |
| Cc1ccc(Nc2nccc(N(C)c3ccc4c(C)n(C)nc4c3)n2)cc1S(N)(=O)=O | cell-free assay | 0.5 µM | remaining signal | 71.7% |
| CCCS(=O)(=O)Nc1ccc(F)c(C(=O)c2c[nH]c3ncc(-c4ccc(Cl)cc4)cc23)c1F | enzyme activity, inhibitor | 1 µM | inhibition | < 10% |
| CC(C)CC(=O)N1CCc2nc(-c3ccc(Br)cc3)nc(N(C)Cc3ccccc3)c2C1 | cell-free assay, competition with immobilised ligand | 0.1 µM | remaining binding | 100% |
| CC(C)(O)[C@H]1CC[C@H](Nc2ccc3ncc(-c4cccc(C(F)(F)F)c4)n3n2)CC1 | enzyme activity, inhibitor | 1 µM | remaining activity | 87.9% |
| Oc1cccc(-c2nc(N3CCOCC3)c3oc4ncccc4c3n2)c1 | enzyme activity, inhibitor | 10 µM | remaining activity | 127% |
| Cc1cc(NC(=O)c2cccc(S(F)(F)(F)(F)F)c2)cc(-n2ccn3nc(-c4cccnc4)cc23)c1 | cell-free assay, competition with immobilised ligand | 1 µM | remaining binding | 100% |
| COc1cc2ncnc(Nc3ccc(Oc4ccccc4)c(C)c3C)c2cc1OC | enzyme activity, inhibitor | 1 µM | inhibition | 2% |
| Cc1cnc(NC2CCOCC2)nc1-n1cnc(C(=O)NC(CN)c2cc(F)cc(Cl)c2)c1 (stereo not drawn) | enzyme activity, inhibitor, radiometric | 1 µM | remaining activity | 115% |
| CS(=O)(=O)N1CCCC(NC(=O)[C@H](CCC2CCCCC2)NC(=O)c2ccc(CNc3ncnc4c3nnn4-c3ccccc3)cc2)C1 (stereo partly drawn) | cell-free assay, competition with immobilised ligand | 0.1 µM | remaining binding | 91% |
| CC(C)(C)c1nc(-c2cccc(NS(=O)(=O)c3c(F)cccc3F)c2F)c(-c2ccnc(N)n2)s1 | enzyme activity, inhibitor, radiometric | 1 µM | remaining activity | 92% |
| O=C1NC(=O)c2cc(Nc3ccc(F)cc3)c(Nc3ccc(F)cc3)cc21 | cell-free assay | 0.5 µM | remaining signal | 94.7% |
| Cc1sc(C(=O)NC2COC2)cc1-n1cc(NC(=O)Nc2c(F)cccc2Cl)cn1 | enzyme activity, inhibitor | 10 µM | remaining activity | 97.2% |
| Cn1cncc1C1=CN(c2ncnc3[nH]cnc23)CCS1 | enzyme activity, inhibitor, radiometric | 2 µM | inhibition | 20.2% |
| Cc1ccc(C(=O)Nc2ccc(CN3CCN(C)CC3)c(C(F)(F)F)c2)cc1C#Cc1cnc2cccnn12 | cell-free assay | 23.5 nM | remaining signal | 100% |
